Assay results reported in ChEMBL document CHEMBL5661979, “Pharmacological inhibition of BMK1 suppresses tumor growth through promyelocytic leukemia protein” (Cancer Cell, 2010).
Calls of active or inactive are those of the source. The rule behind the calls is not given here.

Assays:
[1] = biological target: Tyrosine-protein kinase Fer (Homo sapiens, UniProt P16591); assay: Inhibition of FER in human HeLa cells lysate pre incubated for 15 mins followed by ATP acyl phosphate probe addition and measured after 10 mins by LC-MS/MS analysis; type: subcellular
Sequence of Tyrosine-protein kinase Fer (P16591 whole entry): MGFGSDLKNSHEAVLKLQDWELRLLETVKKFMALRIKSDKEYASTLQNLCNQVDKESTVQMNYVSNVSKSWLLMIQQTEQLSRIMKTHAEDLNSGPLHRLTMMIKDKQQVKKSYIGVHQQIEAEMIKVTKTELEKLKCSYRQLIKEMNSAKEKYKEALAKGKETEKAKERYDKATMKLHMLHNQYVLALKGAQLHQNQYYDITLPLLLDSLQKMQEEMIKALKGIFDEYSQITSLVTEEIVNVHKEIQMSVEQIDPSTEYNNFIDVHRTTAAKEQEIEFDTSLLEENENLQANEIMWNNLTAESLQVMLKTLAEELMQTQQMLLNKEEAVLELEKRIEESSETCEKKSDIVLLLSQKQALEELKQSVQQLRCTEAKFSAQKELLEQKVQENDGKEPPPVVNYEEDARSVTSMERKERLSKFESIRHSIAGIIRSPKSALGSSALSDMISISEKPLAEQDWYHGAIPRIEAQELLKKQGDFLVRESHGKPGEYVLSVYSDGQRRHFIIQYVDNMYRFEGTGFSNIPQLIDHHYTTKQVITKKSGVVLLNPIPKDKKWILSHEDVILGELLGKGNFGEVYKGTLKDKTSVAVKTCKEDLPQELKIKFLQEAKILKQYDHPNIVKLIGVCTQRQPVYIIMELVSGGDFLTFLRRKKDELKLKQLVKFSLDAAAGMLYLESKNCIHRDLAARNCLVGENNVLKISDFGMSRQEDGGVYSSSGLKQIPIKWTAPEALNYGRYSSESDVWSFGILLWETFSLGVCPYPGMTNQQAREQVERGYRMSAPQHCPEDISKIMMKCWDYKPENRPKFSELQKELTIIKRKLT

[2] = Half life in Sprague-Dawley rat at 2 mg/kg, po measured up to 8 hrs by LC-MS/MS analysis; type: ADME, organism-based; settings: in vivo
Outline: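 Sprague-Dawley rats given one intravenous dose or one oral dose of 2 mg/kg. Plasma drug concentrations were followed over time, with samples taken out to 8 hr after dosing. PK parameters (clearance, volume of distribution, half-life, oral bioavailability, Cmax) were calculated from these concentration–time data.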

[3] = biological target: Mitogen-activated protein kinase kinase kinase 2 (Homo sapiens, UniProt Q9Y2U5); assay: Inhibition of MAP3K2 in human HeLa cells lysate pre incubated for 15 mins followed by ADP acyl phosphate probe addition and measured after 10 mins by LC-MS/MS analysis; type: subcellular
Sequence of Mitogen-activated protein kinase kinase kinase 2 (Q9Y2U5 whole entry): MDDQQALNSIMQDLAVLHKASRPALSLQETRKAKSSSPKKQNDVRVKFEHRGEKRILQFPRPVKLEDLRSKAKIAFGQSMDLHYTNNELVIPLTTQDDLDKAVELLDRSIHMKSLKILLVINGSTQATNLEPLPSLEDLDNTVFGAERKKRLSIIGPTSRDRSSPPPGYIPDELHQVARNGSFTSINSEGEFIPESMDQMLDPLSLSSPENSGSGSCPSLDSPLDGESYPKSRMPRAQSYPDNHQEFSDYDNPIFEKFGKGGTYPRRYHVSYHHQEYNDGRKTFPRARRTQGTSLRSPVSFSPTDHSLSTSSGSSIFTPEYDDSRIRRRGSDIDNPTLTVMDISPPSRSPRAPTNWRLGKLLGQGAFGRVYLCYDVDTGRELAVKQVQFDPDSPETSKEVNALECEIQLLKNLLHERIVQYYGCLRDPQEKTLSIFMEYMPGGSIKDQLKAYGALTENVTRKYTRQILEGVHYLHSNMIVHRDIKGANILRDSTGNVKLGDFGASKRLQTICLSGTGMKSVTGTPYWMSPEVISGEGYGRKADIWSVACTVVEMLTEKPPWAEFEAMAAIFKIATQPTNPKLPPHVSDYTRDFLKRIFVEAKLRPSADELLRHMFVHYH

[4] = biological target: Interleukin-1 receptor-associated kinase 1 (Homo sapiens, UniProt P51617); assay: Inhibition of IRAK1 in human HeLa cells lysate at 10 uM pre incubated for 15 mins followed by ATP acyl phosphate probe addition and measured after 10 mins by LC-MS/MS analysis relative to control; type: subcellular; settings: time 25.0 min
Sequence of Interleukin-1 receptor-associated kinase 1 (P51617 whole entry, looked up): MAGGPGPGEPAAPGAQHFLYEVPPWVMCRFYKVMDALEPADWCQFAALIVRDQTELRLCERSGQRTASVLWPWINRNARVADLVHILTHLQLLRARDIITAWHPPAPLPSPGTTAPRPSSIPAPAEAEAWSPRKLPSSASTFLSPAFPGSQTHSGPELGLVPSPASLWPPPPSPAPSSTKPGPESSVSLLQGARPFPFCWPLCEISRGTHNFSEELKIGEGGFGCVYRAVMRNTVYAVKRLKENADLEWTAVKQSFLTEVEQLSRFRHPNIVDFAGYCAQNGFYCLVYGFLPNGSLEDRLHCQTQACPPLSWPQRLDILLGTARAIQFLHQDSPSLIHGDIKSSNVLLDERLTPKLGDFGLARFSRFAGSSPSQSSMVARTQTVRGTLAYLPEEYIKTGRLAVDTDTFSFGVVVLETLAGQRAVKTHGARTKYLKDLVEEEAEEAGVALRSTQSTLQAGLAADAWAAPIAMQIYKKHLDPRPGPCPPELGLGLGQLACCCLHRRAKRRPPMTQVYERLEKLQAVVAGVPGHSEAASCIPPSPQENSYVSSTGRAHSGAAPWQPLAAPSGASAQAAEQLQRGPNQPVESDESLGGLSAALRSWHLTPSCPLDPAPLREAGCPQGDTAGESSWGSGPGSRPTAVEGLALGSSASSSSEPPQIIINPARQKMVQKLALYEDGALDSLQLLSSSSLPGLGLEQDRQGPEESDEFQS

[5] = biological target: Cyclin-dependent kinase 2 (Homo sapiens, UniProt P24941); assay: Inhibition of CDK2 K1 site in human HeLa cells lysate pre incubated for 15 mins followed by ADP acyl phosphate probe addition and measured after 10 mins by LC-MS/MS analysis; type: subcellular
Outline: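 KiNativ profiling in HeLa lysate (5 mg/mL total protein). Lysate incubated 15 min with inhibitor at 50, 10, 2, 0.8 or 0 μM. ATP or ADP acylphosphate probe then added (5 μM final) and reacted 10 min. Reaction stopped with urea and analysed by targeted MS, using up to four fragment ions per kinase peptide-probe conjugate. % inhibition taken against untreated lysate. Run in duplicate.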

[6] = biological target: Ribosomal protein S6 kinase alpha-1 (Homo sapiens, UniProt Q15418); assay: Inhibition of RSK1 domain 2 in human HeLa cells lysate pre incubated for 15 mins followed by ATP acyl phosphate probe addition and measured after 10 mins by LC-MS/MS analysis; type: subcellular
Sequence of Ribosomal protein S6 kinase alpha-1 (Q15418 whole entry, the tested form may be a part): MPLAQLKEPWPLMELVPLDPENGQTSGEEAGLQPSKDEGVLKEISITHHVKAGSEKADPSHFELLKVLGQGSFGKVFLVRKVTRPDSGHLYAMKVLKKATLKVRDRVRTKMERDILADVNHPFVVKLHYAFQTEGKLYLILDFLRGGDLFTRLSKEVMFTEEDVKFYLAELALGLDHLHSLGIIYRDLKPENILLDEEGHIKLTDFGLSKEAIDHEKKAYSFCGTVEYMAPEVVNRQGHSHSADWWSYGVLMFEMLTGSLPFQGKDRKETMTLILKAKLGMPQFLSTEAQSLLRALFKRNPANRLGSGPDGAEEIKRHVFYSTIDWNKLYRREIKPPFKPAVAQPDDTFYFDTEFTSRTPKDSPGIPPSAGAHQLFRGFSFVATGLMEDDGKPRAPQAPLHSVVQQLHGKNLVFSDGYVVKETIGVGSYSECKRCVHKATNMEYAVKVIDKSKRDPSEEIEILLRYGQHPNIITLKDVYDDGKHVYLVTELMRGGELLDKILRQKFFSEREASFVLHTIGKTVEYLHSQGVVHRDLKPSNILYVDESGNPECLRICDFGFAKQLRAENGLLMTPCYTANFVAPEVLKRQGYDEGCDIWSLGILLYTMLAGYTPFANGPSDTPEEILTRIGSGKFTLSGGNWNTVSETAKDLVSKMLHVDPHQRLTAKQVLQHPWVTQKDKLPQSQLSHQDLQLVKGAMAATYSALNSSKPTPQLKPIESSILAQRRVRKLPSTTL

[7] = biological target: Mitogen-activated protein kinase 7 (Mus musculus) (UniProt Q9WVS8); assay: Inhibition of BMK1 in mouse MEF cells transfected with PML2D S403D/T409D mutant assessed as increase in p21 protein expression at 5 uM incubated for 16 hrs by Western blot analysis; type: cell-based
Sequence of Mitogen-activated protein kinase 7 (Mus musculus) (Q9WVS8 whole entry): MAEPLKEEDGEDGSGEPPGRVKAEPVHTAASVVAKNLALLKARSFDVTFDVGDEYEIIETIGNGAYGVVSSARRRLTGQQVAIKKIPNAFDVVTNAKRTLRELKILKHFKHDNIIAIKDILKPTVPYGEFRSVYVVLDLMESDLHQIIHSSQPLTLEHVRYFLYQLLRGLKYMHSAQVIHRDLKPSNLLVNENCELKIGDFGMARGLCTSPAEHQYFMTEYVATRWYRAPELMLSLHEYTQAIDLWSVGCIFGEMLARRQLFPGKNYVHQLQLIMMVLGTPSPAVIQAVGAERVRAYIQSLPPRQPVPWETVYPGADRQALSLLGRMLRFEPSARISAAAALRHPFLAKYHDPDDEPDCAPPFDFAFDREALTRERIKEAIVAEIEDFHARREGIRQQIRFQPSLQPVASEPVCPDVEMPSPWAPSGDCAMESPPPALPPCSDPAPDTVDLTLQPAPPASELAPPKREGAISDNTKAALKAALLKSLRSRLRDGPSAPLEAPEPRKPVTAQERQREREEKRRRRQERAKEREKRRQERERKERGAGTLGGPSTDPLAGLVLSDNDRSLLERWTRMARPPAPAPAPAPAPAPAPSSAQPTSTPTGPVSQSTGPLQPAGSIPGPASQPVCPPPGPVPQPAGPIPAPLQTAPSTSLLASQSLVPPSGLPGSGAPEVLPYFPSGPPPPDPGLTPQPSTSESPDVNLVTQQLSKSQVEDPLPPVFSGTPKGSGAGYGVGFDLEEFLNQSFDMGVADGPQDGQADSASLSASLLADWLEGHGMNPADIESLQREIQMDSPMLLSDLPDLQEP
Outline: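 Pml−/− MEFs infected with Ad-EV, Ad-PML or Ad-PML2D. Three days later treated ±5 μM inhibitor for 16 h. p21 western blot quantified by densitometry and normalized to GAPDH, relative to untreated Ad-EV-infected Pml−/− cells set as 1. n = 3, ±SEM.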

[8] = biological target: T1, Interleukin-1 receptor-associated kinase 4 (Homo sapiens) (UniProt Q9NWZ3); assay: Inhibition of IRAK4 in human HeLa cells lysate at 2 uM pre incubated for 15 mins followed by ADP acyl phosphate probe addition and measured after 10 mins by LC-MS/MS analysis relative to control; type: subcellular; settings: time 25.0 min
T1 sequence (whole entry): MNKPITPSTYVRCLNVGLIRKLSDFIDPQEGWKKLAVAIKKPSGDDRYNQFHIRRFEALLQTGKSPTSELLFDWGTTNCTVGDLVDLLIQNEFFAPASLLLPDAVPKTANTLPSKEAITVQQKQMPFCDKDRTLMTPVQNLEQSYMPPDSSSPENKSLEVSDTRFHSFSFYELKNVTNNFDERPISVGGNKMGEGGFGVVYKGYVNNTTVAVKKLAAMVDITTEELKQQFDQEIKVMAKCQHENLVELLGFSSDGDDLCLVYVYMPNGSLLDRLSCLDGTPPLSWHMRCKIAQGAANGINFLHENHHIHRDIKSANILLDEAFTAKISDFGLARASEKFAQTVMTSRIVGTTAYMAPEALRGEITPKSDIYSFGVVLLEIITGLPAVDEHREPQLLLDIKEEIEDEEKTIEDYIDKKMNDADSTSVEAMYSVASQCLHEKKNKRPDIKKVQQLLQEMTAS

[9] = biological target: Serine/threonine-protein kinase PLK4 (Homo sapiens) (UniProt O00444); assay: Inhibition of recombinant Flag-tagged PLK4 (unknown origin) expressed in HEK293 cells at 0.08 to 10 uM in presence of 32P-gamma-ATP; type: cell-based; settings: dose 0.08-10 µM
Sequence of Serine/threonine-protein kinase PLK4 (Homo sapiens) (O00444 whole entry): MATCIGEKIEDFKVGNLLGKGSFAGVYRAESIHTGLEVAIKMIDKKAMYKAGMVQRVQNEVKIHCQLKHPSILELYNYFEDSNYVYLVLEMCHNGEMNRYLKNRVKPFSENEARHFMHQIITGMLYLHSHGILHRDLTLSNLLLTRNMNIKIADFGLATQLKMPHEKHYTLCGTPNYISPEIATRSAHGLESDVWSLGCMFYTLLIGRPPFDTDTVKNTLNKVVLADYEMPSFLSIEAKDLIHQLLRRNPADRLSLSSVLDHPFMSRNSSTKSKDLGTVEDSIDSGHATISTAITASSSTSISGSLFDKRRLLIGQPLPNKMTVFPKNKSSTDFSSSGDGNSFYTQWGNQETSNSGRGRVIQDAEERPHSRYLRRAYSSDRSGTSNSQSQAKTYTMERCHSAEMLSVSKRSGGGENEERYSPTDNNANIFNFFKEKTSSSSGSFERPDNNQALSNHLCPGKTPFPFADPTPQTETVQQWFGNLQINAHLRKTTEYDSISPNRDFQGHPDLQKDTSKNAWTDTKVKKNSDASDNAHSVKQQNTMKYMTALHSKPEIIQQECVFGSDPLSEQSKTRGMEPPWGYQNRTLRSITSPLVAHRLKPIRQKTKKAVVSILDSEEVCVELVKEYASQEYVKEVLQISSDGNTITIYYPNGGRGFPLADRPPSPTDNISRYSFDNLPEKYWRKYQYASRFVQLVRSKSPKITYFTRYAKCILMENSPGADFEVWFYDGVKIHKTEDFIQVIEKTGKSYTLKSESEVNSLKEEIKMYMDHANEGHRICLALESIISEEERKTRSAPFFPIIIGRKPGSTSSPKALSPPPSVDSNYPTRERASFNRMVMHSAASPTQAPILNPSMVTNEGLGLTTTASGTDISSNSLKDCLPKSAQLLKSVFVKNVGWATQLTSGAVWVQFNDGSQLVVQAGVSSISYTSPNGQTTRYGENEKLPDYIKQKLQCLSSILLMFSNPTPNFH

HeLa = assay: Antiproliferative activity against human HeLa cells assessed as reduction in cell viability at 5 uM after 48 hrs by MTT assay; type: functional, cell-based
Outline: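 HeLa cells were infected with empty adenovirus or adenovirus encoding dominant-negative BMK1(AEF). After 24 hr they were treated with or without 5 μM drug for 48 hr and read by MTT. % growth inhibition = (1 − MTT of group / MTT of Ad-EV-only cells) × 100. n = 3.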

[10] = biological target: T2, Non-receptor tyrosine-protein kinase TNK1 (Homo sapiens) (UniProt Q13470); assay: Inhibition of TNK1 in human HeLa cells lysate at 10 uM pre incubated for 15 mins followed by ADP acyl phosphate probe addition and measured after 10 mins by LC-MS/MS analysis relative to control; type: subcellular; settings: time 25.0 min
T2 sequence (whole entry): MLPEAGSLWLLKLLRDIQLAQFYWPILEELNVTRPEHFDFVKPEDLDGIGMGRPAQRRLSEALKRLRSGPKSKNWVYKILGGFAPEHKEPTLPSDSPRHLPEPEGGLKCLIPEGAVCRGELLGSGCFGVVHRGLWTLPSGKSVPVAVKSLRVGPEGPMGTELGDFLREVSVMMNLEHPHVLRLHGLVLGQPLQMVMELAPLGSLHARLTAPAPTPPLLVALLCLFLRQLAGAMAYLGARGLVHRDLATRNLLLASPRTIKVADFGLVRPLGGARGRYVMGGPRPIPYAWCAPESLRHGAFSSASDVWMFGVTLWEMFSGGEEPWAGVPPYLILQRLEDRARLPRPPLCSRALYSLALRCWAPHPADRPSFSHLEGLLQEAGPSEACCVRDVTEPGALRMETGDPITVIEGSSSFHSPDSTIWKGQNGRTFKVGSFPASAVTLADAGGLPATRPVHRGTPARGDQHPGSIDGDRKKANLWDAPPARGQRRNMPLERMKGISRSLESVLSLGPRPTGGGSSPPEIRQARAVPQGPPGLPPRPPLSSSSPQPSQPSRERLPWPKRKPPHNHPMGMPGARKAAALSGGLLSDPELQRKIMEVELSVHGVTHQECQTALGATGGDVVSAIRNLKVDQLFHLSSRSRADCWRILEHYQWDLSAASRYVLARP

Compound: CCOc1cc(N2CCC(O)CC2)ccc1Nc1ncc2c(n1)N(C)c1ccccc1C(=O)N2C
- IC50 [1]: > 50 µM
- half-life [2]: 3.4 h
- IC50 [3]: > 50 µM
- inhibition [4]: 1.9%
- IC50 [5]: > 50 µM
- IC50 [6]: 26 µM
- inhibition [7]: inactive
- inhibition [8]: 12.7%
- inhibition [9]: Active
- Activity (HeLa): Active
- inhibition [10]: 46%
